Results on 61 compounds are retold here after PubChem BioAssay AID1325 (NMMLSC, 2008).

Hit rate of the full screen: of about 190,000 compounds, about 200 (0.11%) were called active. This is one part of a sample in which actives are shown more often than they occur. Values without a mark were called inactive.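 How the source made its calls: active means inhibition above 80%; inactive means the rest.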

The target of the experiment is Broad substrate specificity ATP-binding cassette transporter ABCG2 (Homo sapiens) (UniProt Q9UNQ0). Briefly: blockers of JC-1 export by ABCG2 – multiplex with ABCB1, IgMXP3 cells, flow cytometry, primary screen (AID 1325).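 Further: 0% = DMSO and 100% = nicardipine control wells.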 Particulars: JC-1 efflux, at 6.6 µM, stronger effect = higher value. The method in brief: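 Test system: ABCG2 IgMXP3 and barcoded ABCB1 CCRF-Adr cell mix; Schedule: cells with compound and JC-1, 10 min at 25 °C, rotating, no wash; Technique: flow cytometry of retained JC-1 fluorescence; Measure: % inhibition of efflux relative to nicardipine and DMSO; Controls: nicardipine high and DMSO low controls.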
Broad substrate specificity ATP-binding cassette transporter ABCG2 (Homo sapiens), sequence (Q9UNQ0 whole entry, looked up): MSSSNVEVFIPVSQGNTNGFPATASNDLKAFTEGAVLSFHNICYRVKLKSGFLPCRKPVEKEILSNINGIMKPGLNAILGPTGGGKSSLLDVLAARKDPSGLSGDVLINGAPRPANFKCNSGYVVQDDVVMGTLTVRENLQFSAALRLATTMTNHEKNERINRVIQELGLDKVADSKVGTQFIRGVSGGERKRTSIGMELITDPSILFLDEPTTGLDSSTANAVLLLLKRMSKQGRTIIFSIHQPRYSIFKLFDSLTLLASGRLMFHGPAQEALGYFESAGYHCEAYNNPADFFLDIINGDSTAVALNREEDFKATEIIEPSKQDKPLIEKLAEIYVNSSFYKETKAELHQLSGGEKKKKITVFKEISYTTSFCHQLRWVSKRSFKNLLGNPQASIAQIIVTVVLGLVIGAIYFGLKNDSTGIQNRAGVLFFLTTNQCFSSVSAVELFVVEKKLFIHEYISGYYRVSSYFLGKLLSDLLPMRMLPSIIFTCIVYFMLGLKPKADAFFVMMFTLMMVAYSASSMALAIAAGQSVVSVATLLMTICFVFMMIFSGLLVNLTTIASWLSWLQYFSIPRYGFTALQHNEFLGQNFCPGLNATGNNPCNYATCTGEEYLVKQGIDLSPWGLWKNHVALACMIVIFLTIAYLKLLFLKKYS
With `CCn1nc(C)cc1C(=O)N1CCCC(C(=O)c2cccc(OC)c2)C1` (stereo unspecified), the inhibition was -0.58%.

For `CCNS(=O)(=O)c1ccc(NC(=O)c2cncc(Br)c2)cc1`, the inhibition was 19.8%.

Consider `O=C(Nc1ccccc1C(=O)O)c1cc(S(=O)(=O)N2CCCCC2)cs1`, for which the inhibition was -0.42%.

For `Cn1c(=O)c2c(nc(N/N=C/c3cccs3)n2Cc2ccc(Br)cc2)n(C)c1=O`, the inhibition is 8.74%.

`O=C(/C=C/c1ccc([N+](=O)[O-])cc1)NCCSCc1ccco1`: the inhibition was 54.6%.

For the compound `Cc1ncc([N+](=O)[O-])n1CCOC(=O)c1ccc(Br)cc1`, the inhibition is 9.29%.

Consider `Cc1ccc(N2C(=O)SC(N(CC(=O)O)c3ccc(C)cc3)C2=O)cc1` (stereo unspecified), for which the inhibition was 1.16%.

On to `Cc1c(C(=O)NCCCc2ccccc2)cccc1[N+](=O)[O-]`, for which the inhibition is 5.18%.

For `CC(CO)NCC12CC3CC(CC(C3)C1)C2` (stereo unspecified), the inhibition was -2.66%.

`CCc1ccc(NC(=O)c2ccc(Cn3cc([N+](=O)[O-])cn3)cc2)cc1`: the inhibition was 1.22%.

With `CCc1nnc(NC(=O)Cc2cccs2)s1`, the inhibition is -0.23%.

With `CCOC(=O)c1sc(/N=C/C2=C(O)CC(C)(C)CC2=O)c(C(=O)OCC)c1C`, the inhibition is 3.82%.

In the case of `O=C(NCCN1CCOCC1)Nc1cccc(Cl)c1`, the inhibition was 4.87%.

Consider `Cc1nnsc1C(=O)Nc1cccc(Cl)c1C`, for which the inhibition was 10.7%.

`CCN1CCN(C(=O)CCN2C(=O)c3ccccc3C2=O)CC1`: the inhibition was 12.2%.

In the case of `CCOCC(=O)Nc1sc2c(c1C(=O)OCC)CCCC2`, the inhibition is 104% (active).

For the compound `COc1ccc(CN(C)Cc2nc3cc(OC)c(OC)cc3c(=O)[nH]2)c(OC)c1`, the inhibition is 3.26%.

With `Cc1ccc2c(c1)C(O)(CC(=O)c1cccc(-n3cccc3)c1)C(=O)N2` (stereo unspecified), the inhibition is 16.3%.

As for `Cc1ccc(OCc2nnc(SC3CCc4ccccc4C3=O)n2C)cc1` (stereo unspecified), the inhibition was 1.34%.

As to `C/C(=N\Nc1ncc(Cl)cc1Cl)c1ccc(S(=O)(=O)NCc2ccco2)cc1`, the inhibition is 81.6% (active).

With `COc1cc(N2C(=O)c3ccccc3C2=O)c(Cl)cc1C(=O)OCC(=O)N1CCOCC1`, the inhibition is 2.21%.

Consider `CCOC(=O)c1c(NC(=O)c2ccc(Br)o2)sc2c1CCCC2`, for which the inhibition is 14.6%.

Consider `COc1ccc(-n2c(C)cc(C(=O)COC(=O)c3cc(OC)c(OC)cc3NC(=O)c3cccs3)c2C)cc1`, for which the inhibition is 91.7% (active).

On to `COc1cccc(NC(=O)c2ccc(Cn3cc([N+](=O)[O-])cn3)o2)c1`, for which the inhibition is 89.2% (active).

Consider `Cc1nc2cc(NCc3cccs3)ccc2n1C`, for which the inhibition was 0.91%.

As for `CCC1=NN(C(=O)Cc2ccc([N+](=O)[O-])cc2)C(O)(c2ccc(Br)cc2)C1` (stereo unspecified), the inhibition was 5.42%.

Turning to `Cc1ccc(NC(=S)N(CCN(C)C)Cc2cccs2)cc1C`, the inhibition was -0.22%.

For the compound `O=C(CC(=O)N/N=C\c1ccc(F)cc1)NCCc1ccccc1`, the inhibition is 1.18%.

`CCOc1cc(/C=N/NC(=O)c2ccc(CSc3nncn3C)cc2)ccc1OCC(=O)N1CCOCC1`: the inhibition was -0.51%.

As to `CCOc1ccc(-n2cnnn2)cc1S(=O)(=O)N1CCC(C)CC1C` (stereo unspecified), the inhibition was 0.53%.

`Cc1cc(C)n(CC(O)CN(c2ccccc2)S(=O)(=O)c2ccc3ccccc3c2)n1` (stereo unspecified): the inhibition was 16.1%.

Consider `C=CCn1c(-c2sc(-c3ccccc3)nc2C)n[nH]c1=S`, for which the inhibition was 1.76%.

In the case of `Cc1c(Br)c([N+](=O)[O-])nn1CC(=O)N1CCN(Cc2ccccc2)CC1`, the inhibition was 2.55%.

Turning to `O=C(CCCOc1ccc(Cl)cc1Cl)NNC(=O)C1CCC1`, the inhibition was 8.42%.

Regarding `O=C(Cc1csc(Nc2nc(=S)[nH]c3ccccc23)n1)NCCCN1CCN(c2cccc(Cl)c2)CC1`, the inhibition was 3.5%.

As to `CC(C)(C)n1nc2c(c1NC(=O)c1cc3ccccc3o1)CSC2`, the inhibition was 0.23%.

With `COc1ccccc1NC(=S)N1CCC(NC(=O)C23CC4CC(CC(C4)C2)C3)CC1`, the inhibition was -0.01%.

Take `CCc1nnc(NC(=O)CSc2nc(SC)ns2)s1`: the inhibition was 1.21%.

In the case of `CN(C)c1ccc(C=C2C(=O)OC3(CCCC3)OC2=O)cc1`, the inhibition is 0.11%.

On to `COc1cccc(NC(=O)CC(c2ccc(OC(C)C)cc2)c2ccccc2OC)c1` (stereo unspecified), for which the inhibition was 10.9%.

Take `Cc1cc(OC(=O)c2ccccc2Cl)ccc1N1C(=O)CCC1=O`: the inhibition is 21.3%.

Take `COc1ccc(-c2cn(-c3ccc(OC)cc3)c(=S)[nH]2)cc1`: the inhibition is 6.92%.

In the case of `C[N+]1(CC(O)COc2ccccc2)CCN(C(=O)c2ccc([N+](=O)[O-])cc2)CC1` (stereo unspecified), the inhibition is 4.9%.

Turning to `NC(=O)CCC(NS(=O)(=O)c1ccc(Cl)cc1)C(=O)NCc1ccccc1Cl` (stereo unspecified), the inhibition is 4.92%.

Consider `CCc1nnc(NC(=O)c2cccc(S(=O)(=O)N(C)c3ccc(OC)cc3)c2)s1`, for which the inhibition is 3.19%.

Regarding `Cc1ccc2nc(SCc3cn4c(C)cc(C)nc4n3)[nH]c2c1`, the inhibition was 7.53%.

In the case of `O=S(=O)(Nc1ncccn1)c1ccc(NS(=O)(=O)c2cccc(Cl)c2Cl)cc1`, the inhibition is 0.94%.

Turning to `CCC(CC)c1nnc(NC(=O)c2nn(C)c(=O)c3ccccc23)s1`, the inhibition was 6.7%.

Turning to `CN(C)c1ccc2c(=O)[nH][nH]c(=O)c2c1`, the inhibition was 2.2%.

On to `O=C(Cc1ccc(F)cc1)N/N=C/c1ccc2c(c1)OCO2`, for which the inhibition is 10.1%.

Regarding `O=C(NNC(=S)Nc1ccc(Br)cc1Cl)c1ccco1`, the inhibition is -9.07%.

As to `CC(=O)c1ccc(NC(=O)Nc2ccc([N+](=O)[O-])cc2C)cc1`, the inhibition was 28.4%.

In the case of `COc1ccccc1-c1nnc(NC(=O)c2ccc3ncsc3c2)o1`, the inhibition is -4.46%.

Consider `O=C(c1cncc(Br)c1)N1CCN(c2ccc([N+](=O)[O-])cc2)CC1`, for which the inhibition was 34.2%.

For `O=C1OCC2=C1C(c1ccccc1)CC(=O)N2c1cccc(F)c1` (stereo unspecified), the inhibition was 10.8%.

For `Cc1[nH]c2ccccc2c1/C=N/NC(=O)CNC(=O)c1ccc2c(c1)OCO2`, the inhibition is 0.16%.

Take `O=C(N/N=C/c1cc([N+](=O)[O-])ccc1O)/C(=C\c1cccs1)NC(=O)c1ccccc1`: the inhibition is -3.14%.

As for `O=C(Cn1ncc(N2CCCC2)c(Br)c1=O)c1ccc(Cl)cc1`, the inhibition was 8.74%.

Regarding `Cc1cc(C)c2[nH]c(=O)c(CN(Cc3ccccc3)C(=S)NCCCN(C)C)cc2c1`, the inhibition is 54.5%.

For `COc1ccc(OCCNS(=O)(=O)Cc2ccccc2)cc1`, the inhibition is 2.18%.

In the case of `COc1ccc(C(=O)Nc2ccc(-n3nncc3C(C)(C)C)cc2)cc1`, the inhibition was 1.71%.
